According to ChEMBL document CHEMBL1131032, “Selective endothelin A receptor antagonists. 3. Discovery and structure-activity relationships of a series of 4-phenoxybutanoic acid derivatives” (J Med Chem, 1998):
One block for each compound: values may come before it. Activity calls are given as the source filed them. No cut-off for these calls is given here. Where a SMILES comes first, the peptide text is derived from it. [ ]: non-standard residue; d: D form.

Columns and labels:
Rattus norvegicus [1] = organism: Rattus norvegicus; assay: Antagonism of ET-1 mediated contraction of isolated de-endothelialized rat aortic rings; assay type: functional, Aorta
[2] = molecular target: T1, Endothelin receptor type B (Rattus norvegicus, UniProt P21451); assay: In vitro inhibition of [125I]ET1 binding to rat cerebellum Endothelin B receptor.; assay type: tissue-based
T1 sequence (P21451 whole entry): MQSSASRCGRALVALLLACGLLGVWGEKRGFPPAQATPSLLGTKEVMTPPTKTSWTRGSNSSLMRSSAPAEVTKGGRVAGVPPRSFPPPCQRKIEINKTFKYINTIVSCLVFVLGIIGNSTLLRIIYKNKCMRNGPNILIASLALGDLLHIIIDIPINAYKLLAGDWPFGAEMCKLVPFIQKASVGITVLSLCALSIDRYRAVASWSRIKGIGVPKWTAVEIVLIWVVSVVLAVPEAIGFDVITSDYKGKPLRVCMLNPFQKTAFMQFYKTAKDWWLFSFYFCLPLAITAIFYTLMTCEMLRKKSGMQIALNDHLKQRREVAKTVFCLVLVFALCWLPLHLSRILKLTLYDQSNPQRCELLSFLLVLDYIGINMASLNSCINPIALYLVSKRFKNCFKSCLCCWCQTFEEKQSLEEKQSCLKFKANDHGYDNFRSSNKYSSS
How it was run: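 Rat cerebellum was homogenized in Tris/sucrose/EDTA buffer with protease inhibitors; the 40000g membrane pellet was used. Nonspecific binding was defined with 500 nM ET-1. IC50 by curve fitting; single experiment.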

Endothelin-1 receptor = molecular target: T2, Endothelin-1 receptor (Rattus norvegicus, UniProt P26684); assay: In vitro inhibition of [125I]ET1 binding to rat A10 cell Endothelin A receptor.; assay type: cell-based
T2 sequence (P26684 whole entry): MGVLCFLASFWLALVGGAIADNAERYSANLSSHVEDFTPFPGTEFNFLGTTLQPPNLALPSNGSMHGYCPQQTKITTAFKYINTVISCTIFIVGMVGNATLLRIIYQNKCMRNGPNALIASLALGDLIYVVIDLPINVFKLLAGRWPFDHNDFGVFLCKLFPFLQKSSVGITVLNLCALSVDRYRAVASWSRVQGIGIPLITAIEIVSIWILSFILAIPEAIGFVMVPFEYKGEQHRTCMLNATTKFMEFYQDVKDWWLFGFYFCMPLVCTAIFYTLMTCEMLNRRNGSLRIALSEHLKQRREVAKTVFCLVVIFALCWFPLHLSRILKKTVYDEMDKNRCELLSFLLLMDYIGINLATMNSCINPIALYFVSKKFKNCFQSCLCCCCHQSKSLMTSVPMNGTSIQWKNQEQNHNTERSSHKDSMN
How it was run: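 Rat A10 cells were harvested, washed in 50 mM Hepes pH 7.3 with 1 mM CaCl2 and 5 mM MgCl2, and frozen. Nonspecific binding was defined with 500 nM ET-1. IC50 came from curve fitting; mean of n ± SEM.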

Rattus norvegicus [3] = assay: Effect of compound on ET-1 induced changes in diastolic blood pressure in the pithed rat pretreated with BQ 788 (3 mg/kg) at 25 uM/kg (iv) dose; assay type: functional, Artery
How it was run: (§1)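 Male Sprague-Dawley rats (250–350 g), isoflurane-anesthetized, pithed and artificially respired. Dosing via the jugular vein; blood pressure via carotid artery transducer. BQ 788 (3 mg/kg) and test compound given iv 10 min before a bolus ET-1 dose–pressor curve (0.01–10 nmol/kg). Fold rightward shift from vehicle measured at the ET-1 dose giving a 40 mmHg diastolic change. Mean of 4–6 rats.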

Rattus norvegicus [4] = assay: Effect of compound on ET-1 induced changes in diastolic blood pressure in the pithed rat pretreated with BQ 788 (3 mg/kg) at 2.5 uM/kg (iv) dose; NS = Not significant; assay type: functional, organism-based; conditions: Artery; how it was run: as §1
Rattus norvegicus [5] = assay: Effect of compound on ET-1 induced changes in diastolic blood pressure in the pithed rat pretreated with BQ 788 (3 mg/kg) at 7.5 uM/kg (iv) dose; assay type: functional, Artery; how it was run: as §1
Rattus norvegicus [6] = assay: Effect of compound on ET-1 induced changes in diastolic blood pressure in the pithed rat pretreated with BQ 788 (3 mg/kg) at 75 uM/kg (iv) dose; assay type: functional, Artery; how it was run: as §1

- IC50 [2]: > 10 µM
Compound: Cc1ccccc1[C@@H](CCC(=O)O)Oc1cc(OCc2ccsc2)ccc1C#N
- pKB (Rattus norvegicus [1]): 7.4

- IC50 (Endothelin-1 receptor): 0.005 µM
- IC50 [2]: 10 µM
Compound: Cc1ccccc1[C@@H](CCC(=O)O)Oc1cc(OCc2cccnc2)ccc1C#N
- Shift (Rattus norvegicus [3]): 10.48
- Shift (Rattus norvegicus [4]): inactive
- Shift (Rattus norvegicus [5]): 2.27
- Shift (Rattus norvegicus [6]): 36.58

- IC50 (Endothelin-1 receptor): 0.02 µM
- IC50 [2]: 10 µM
Compound: Cc1ccccc1[C@@H](CCC(=O)O)Oc1cc(OCc2ccncc2)ccc1C#N
- pKB (Rattus norvegicus [1]): 7.1

- IC50 (Endothelin-1 receptor): 0.11 µM
- IC50 [2]: > 30 µM
Compound: Cc1ccccc1C(CCC(=O)O)C(=O)c1cccc(OCc2ccsc2)c1 (stereo not drawn)
- pKB (Rattus norvegicus [1]): 5.7

- IC50 (Endothelin-1 receptor): 0.007 µM
- IC50 [2]: 10 µM
Compound: Cc1ccccc1[C@@H](CCC(=O)O)Oc1cc(OCc2cnsc2)ccc1C#N
- pKB (Rattus norvegicus [1]): 7.3

- IC50 [2]: 10 µM
Compound: Cc1ccccc1[C@H](CCC(=O)O)Oc1cc(OCc2ccsc2)ccc1C#N

- IC50 (Endothelin-1 receptor): 0.871 µM
- IC50 [2]: > 30 µM
Compound: Cc1ccccc1C(CCC(=O)O)Oc1cccc(OCc2ccsc2)c1 (stereo not drawn)

Continued, compound first:

Compound: Cc1ccccc1C(CCC(=O)O)Oc1cc(OCc2ccsc2)ccc1-c1cc(C(=O)O)[nH]n1 (stereo not drawn)
- pKB (Rattus norvegicus [1]): 7.3
- IC50 (Endothelin-1 receptor): 0.007 µM
- IC50 [2]: 3 µM

Compound: Cc1ccccc1C(CCC(=O)O)Oc1cc(OCc2ccsc2)ccc1C(N)=O (stereo not drawn)
- IC50 (Endothelin-1 receptor): 0.029 µM
- IC50 [2]: 10 µM

Compound: Cc1ccccc1C(CCC(=O)O)Oc1cc(OCc2ccsc2)ccc1-c1cc[nH]n1 (stereo not drawn)
- IC50 (Endothelin-1 receptor): 0.02 µM
- IC50 [2]: 10 µM

Compound: Cc1ccccc1C(CCC(=O)O)Oc1cc(OCc2ccsc2)ccc1C(=O)O (stereo not drawn)
- IC50 (Endothelin-1 receptor): 0.207 µM
- IC50 [2]: > 10 µM

Compound: CC(=O)c1ccc(OCc2ccsc2)cc1OC(CCC(=O)O)c1ccccc1C (stereo not drawn)
- IC50 (Endothelin-1 receptor): 0.026 µM
- IC50 [2]: 10 µM

Compound: Cc1ccccc1[C@@H](CCC(=O)O)Oc1cc(OCc2ccc3c(c2)OCO3)ccc1C#N
- IC50 (Endothelin-1 receptor): 0.069 µM
- IC50 [2]: 10 µM

Compound: Cc1ccccc1C(CCC(=O)O)Oc1cc(OCc2ccsc2)ccc1-c1ncc[nH]1 (stereo not drawn)
- IC50 (Endothelin-1 receptor): 0.163 µM
- IC50 [2]: > 10 µM

Compound: O=C(O)c1cc(-c2ccc(OCc3ccccc3)cc2OCc2ccccc2)n[nH]1
- IC50 (Endothelin-1 receptor): 1 µM
- IC50 [2]: > 30 µM

Compound: Cc1ccccc1C(CCC(=O)O)Oc1cc(OCc2ccsc2)ccc1-c1ncco1 (stereo not drawn)
- IC50 (Endothelin-1 receptor): 0.02 µM
- IC50 [2]: 10 µM

Compound: CC(C)C[C@@H]1NC(=O)[C@@H](C(C)C)NC(=O)[C@@H]2CCCN2C(=O)[C@@H](CC(=O)O)NC(=O)[C@@H](Cc2c[nH]c3ccccc23)NC1=O [BQ-123] (cyclo(L[dW][dD]P[dV]))
- IC50 (Endothelin-1 receptor): 0.014 µM

Compound: Cc1ccccc1C(CCC(=O)O)Oc1cc(OCc2ccsc2)ccc1-c1ccccn1 (stereo not drawn)
- IC50 (Endothelin-1 receptor): 0.04 µM
- IC50 [2]: 10 µM

Compound: Cc1ccccc1C(CCC(=O)O)Oc1cc(OCc2ccsc2)ccc1C#N (stereo not drawn)
- IC50 [2]: 5 µM
